Data reported in ChEMBL document CHEMBL1140235, “Novel 4-(4-aryl)cyclohexyl-1-(2-pyridyl)piperazines as Delta(8)-Delta(7) sterol isomerase (emopamil binding protein) selective ligands with antiproliferative activity” (J Med Chem, 2008).

Experiments:
[1] = molecular target: T1, 3-beta-hydroxysteroid-Delta(8),Delta(7)-isomerase (Cavia porcellus, UniProt Q60490); experiment: Displacement of [3H](-)-(S)-emopamil from EBP in guinea pig liver membrane; assay type: cell membranes
T1 sequence (Q60490 whole entry): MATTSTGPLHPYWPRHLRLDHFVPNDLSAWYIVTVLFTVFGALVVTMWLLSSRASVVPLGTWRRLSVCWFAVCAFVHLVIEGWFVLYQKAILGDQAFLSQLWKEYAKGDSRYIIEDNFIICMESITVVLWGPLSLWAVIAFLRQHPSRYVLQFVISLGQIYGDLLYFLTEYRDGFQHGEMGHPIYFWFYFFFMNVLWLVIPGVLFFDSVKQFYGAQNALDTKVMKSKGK
Procedure, shortened: (§1)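 Radioligand displacement run by previously published methods, EBP per Moebius and σ1/σ2 per Matsumoto. Tissues from male Dunkin guinea pigs and Wistar Hannover rats (250–300 g). IC50 from six to nine drug concentrations in two or three experiments, samples in duplicate.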

[2] = Displacement of [3H]-DTG from sigma 2-type opioid receptor in rat liver membrane in presence of (+)-pentazocine; assay type: cell membranes; procedure, shortened: as §1
PC-3 [3] = experiment: Antiproliferative activity against human PC3 cells expressing EBP after 48 hrs by MTT assay; assay type: functional, cell-based
Procedure, shortened: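 MTT read-out at 48 h in PC-3 cells grown in RPMI 1640 with 10% FBS, 2 mM glutamine, penicillin/streptomycin, 37 °C, 5% CO2. 10 000 cells/well seeded day 1, drugs added day 2 over 1–100 µM (150 or 300 µM for some references). Solvent controls included. MTT 0.5 mg/mL for 3 h, formazan dissolved in DMSO, absorbance at 570 and 630 nm.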

PC-3 [4] = experiment: Cytotoxicity against human PC3 cells assessed as LDH release after 24 hrs; assay type: functional, cell-based; conditions: PC-3, 24 h
Procedure, shortened: (§2)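 PC-3 cells exposed to test compound for 24 h at 37 °C, 5% CO2. LDH release into the medium was measured fluorimetrically (ex 560/em 590 nm) after 10 min with substrate mix at room temperature, then stop solution. Total LDH taken from lysed untreated wells. % cytotoxicity = 100 × (treated medium LDH − background)/(total LDH − background).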

[5] = molecular target: T2, 5-hydroxytryptamine receptor 1A (Rattus norvegicus, UniProt P19327); experiment: Displacement of [3H]8OH-DPAT from 5HT1A receptor in rat hippocampal membrane; assay type: cell membranes, Hippocampus
T2 sequence (P19327 whole entry): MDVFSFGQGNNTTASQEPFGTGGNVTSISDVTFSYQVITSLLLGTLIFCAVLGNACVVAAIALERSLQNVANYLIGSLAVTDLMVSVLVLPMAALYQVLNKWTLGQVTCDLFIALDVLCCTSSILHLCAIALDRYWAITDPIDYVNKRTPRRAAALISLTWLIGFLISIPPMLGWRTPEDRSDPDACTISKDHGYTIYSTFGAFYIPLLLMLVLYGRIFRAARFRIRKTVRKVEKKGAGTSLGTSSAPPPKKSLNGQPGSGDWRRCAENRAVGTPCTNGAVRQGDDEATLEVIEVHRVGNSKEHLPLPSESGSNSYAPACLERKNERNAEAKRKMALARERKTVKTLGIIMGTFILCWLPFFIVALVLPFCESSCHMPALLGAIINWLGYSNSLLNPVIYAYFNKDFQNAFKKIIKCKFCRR

D(2) dopamine receptor = D(2) dopamine receptor (Rattus norvegicus, UniProt P61169); experiment: Displacement of [3H]spiroperidol from dopamine D2 receptor in rat striatal membrane; assay type: cell membranes, Striatum
Chain of D(2) dopamine receptor (P61169 whole entry): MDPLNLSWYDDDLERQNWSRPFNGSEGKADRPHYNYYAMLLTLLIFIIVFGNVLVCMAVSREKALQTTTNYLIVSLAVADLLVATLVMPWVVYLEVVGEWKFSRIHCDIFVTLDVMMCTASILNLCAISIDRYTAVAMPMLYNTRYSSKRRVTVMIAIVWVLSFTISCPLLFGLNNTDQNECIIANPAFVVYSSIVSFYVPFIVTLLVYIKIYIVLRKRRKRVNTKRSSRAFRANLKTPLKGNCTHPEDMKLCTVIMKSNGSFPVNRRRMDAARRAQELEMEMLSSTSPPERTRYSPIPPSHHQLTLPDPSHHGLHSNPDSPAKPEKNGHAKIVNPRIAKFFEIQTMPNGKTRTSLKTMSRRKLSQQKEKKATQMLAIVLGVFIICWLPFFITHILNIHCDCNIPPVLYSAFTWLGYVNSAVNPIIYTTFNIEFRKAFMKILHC

[6] = molecular target: T3, Adrenergic receptor alpha-1 (Rattus norvegicus, UniProt P15823+P23944+P43140); experiment: Displacement of [3H]prazosin from adrenergic alpha1 receptor in rat cortical membrane; assay type: cell membranes
T3 sequence (P15823 whole entry): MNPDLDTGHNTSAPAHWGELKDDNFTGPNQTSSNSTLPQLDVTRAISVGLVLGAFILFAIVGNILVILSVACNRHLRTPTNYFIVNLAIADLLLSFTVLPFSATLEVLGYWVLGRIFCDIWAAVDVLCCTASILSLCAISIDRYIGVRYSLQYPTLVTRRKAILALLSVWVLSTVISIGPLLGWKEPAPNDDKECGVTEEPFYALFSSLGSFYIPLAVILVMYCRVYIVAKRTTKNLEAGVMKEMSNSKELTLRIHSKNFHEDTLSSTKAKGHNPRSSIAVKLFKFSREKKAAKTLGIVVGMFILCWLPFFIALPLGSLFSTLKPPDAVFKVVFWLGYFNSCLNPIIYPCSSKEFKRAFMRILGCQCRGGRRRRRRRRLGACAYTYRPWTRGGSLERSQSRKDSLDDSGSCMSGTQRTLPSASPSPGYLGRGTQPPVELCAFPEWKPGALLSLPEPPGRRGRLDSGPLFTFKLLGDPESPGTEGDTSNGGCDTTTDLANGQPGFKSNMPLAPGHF
T3 sequence (P23944 whole entry): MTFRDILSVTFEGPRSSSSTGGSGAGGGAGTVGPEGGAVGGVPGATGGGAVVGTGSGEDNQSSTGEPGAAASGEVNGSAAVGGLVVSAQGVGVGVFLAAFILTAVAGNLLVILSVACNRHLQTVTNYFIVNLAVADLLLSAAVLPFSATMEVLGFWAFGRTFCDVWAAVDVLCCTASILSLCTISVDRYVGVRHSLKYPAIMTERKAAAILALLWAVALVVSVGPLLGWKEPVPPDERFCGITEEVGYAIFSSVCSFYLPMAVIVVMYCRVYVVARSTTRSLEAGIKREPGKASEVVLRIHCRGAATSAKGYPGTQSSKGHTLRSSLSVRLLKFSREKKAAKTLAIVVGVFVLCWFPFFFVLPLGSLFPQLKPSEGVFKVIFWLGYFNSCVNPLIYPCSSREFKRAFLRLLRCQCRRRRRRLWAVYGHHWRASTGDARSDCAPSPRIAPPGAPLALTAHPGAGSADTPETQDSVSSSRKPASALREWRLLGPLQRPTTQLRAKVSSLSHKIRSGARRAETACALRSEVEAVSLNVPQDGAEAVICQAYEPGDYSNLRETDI
T3 sequence (P43140 whole entry): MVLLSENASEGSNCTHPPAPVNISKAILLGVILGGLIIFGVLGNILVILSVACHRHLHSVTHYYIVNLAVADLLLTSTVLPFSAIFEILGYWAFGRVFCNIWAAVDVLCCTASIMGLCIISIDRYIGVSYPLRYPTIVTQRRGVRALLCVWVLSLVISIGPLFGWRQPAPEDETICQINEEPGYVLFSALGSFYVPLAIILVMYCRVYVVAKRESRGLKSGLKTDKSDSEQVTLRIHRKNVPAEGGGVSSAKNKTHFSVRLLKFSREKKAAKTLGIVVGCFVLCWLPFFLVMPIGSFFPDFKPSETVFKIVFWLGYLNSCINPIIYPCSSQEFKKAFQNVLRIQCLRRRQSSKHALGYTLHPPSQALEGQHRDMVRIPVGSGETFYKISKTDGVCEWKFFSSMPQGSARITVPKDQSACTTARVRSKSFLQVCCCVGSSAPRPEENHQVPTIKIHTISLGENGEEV

[7] = molecular target: Sigma non-opioid intracellular receptor 1 (Cavia porcellus, UniProt Q60492); experiment: Displacement of [3H](+)-pentazocine from sigma 1 receptor in guinea pig brain membrane without cerebellum; assay type: cell membranes; procedure, shortened: as §1
Chain of Sigma non-opioid intracellular receptor 1 (Q60492 whole entry): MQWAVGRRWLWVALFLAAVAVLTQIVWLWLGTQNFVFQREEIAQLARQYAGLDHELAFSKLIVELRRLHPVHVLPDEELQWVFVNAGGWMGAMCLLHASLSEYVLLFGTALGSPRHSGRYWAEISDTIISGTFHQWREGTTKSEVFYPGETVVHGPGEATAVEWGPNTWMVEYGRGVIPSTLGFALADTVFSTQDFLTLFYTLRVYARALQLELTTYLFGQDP

Cavia porcellus = organism: Cavia porcellus; experiment: Selectivity ratio of Ki for sigma 1 receptor in guinea pig brain membrane without cerebellum to Ki for EBP in guinea pig liver membrane; assay type: cell membranes
[8] = Selectivity ratio of Ki for sigma 2 receptor in rat liver membrane to Ki for EBP in guinea pig liver membrane; assay type: cell membranes
PC-3 [9] = experiment: Cytotoxicity against human PC3 cells assessed as LDH release at 100 uM after 24 hrs relative to untreated control; assay type: functional; procedure, shortened: as §2
PC-3 [10] = experiment: Antiproliferative activity against human PC3 cells expressing EBP at 100 uM after 48 hrs by MTT assay; assay type: functional; conditions: PC-3, 48 h
Procedure, shortened: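 PC-3 human prostate cancer cells grown in RPMI 1640 with 10% FBS, 2 mM glutamine and penicillin/streptomycin at 37 °C under 5% CO₂. Seeded at 10 000 cells/well, then dosed the next day with solvent (ethanol, DMSO) controls. Incubated 48 h. MTT 0.5 mg/mL added for 3 h at 37 °C, formazan dissolved in DMSO, absorbance read at 570 and 630 nm. Percent inhibition at 100 µM, n ≥ 2 separate experiments.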

Structure (SMILES)	Ki [1]	Ki [2]	EC50 (PC-3 [3])	EC50 (PC-3 [4])	Ki [5]	Ki (D(2) dopamine receptor)	Ki [6]	Ki [7]	Ratio Ki (Cavia porcellus)	Ratio Ki [8]	Activity (PC-3 [9])	inhibition at 100 µM (PC-3 [10])
COc1cccc2c1CCCC2CCCN1CCN(C2CCCCC2)CC1 (stereo not drawn)	8.38 nM	0.34 nM	37700 nM	64200 nM								
COc1ccccc1[C@H]1CC[C@@H](N2CCN(c3ccccn3)CC2)CC1	8.15 nM	242 nM	19300 nM		480 nM	2120 nM	712 nM	369 nM	45	30	<10%	
COc1ccc([C@H]2CC[C@@H](N3CCN(c4ccccn4)CC3)CC2)cc1	32.8 nM	63.8 nM			94 nM	787 nM	786 nM	194 nM	4		<10%	
Cc1ccccc1NC(=N)Nc1ccccc1C	7660 nM	31.1 nM									<10%	27%
c1ccc(CCN2CCCCC2)cc1	595 nM	194 nM						309 nM	0.5	0.3	<10%	30%
